Measurements as given in article PMC6828556 (Biochemical pharmacology, 2017).
Blank lines part the entries; values can stand above or below the molecule they belong to.

Assays:
human 11β-HSD1 = human 11β-HSD1 (Homo sapiens, UniProt P28845); format: biochemical; conditions: for activity against 11β-HSD1 (in words): HEK-293 lysates, recombinant human enzyme; for inhibition at 20 µM: read-out: inhibition of 11β-HSD1 enzyme activity
Procedure, shortened: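 Lysates of HEK-293 cells stably co-expressing human 11β-HSD1 and H6PDH (HHH7 clone) were incubated 10 min at 37°C with 200 nM radiolabeled cortisone, 500 μM NADPH and test compound or DMSO vehicle (max 0.1%). Reactions were stopped with excess unlabeled cortisone/cortisol, giving about 20–25% conversion. Steroids were separated by TLC (chloroform:methanol 9:1) and counted by scintillation. Activity was normalized to vehicle; mean ± SD, ≥3 independent experiments. IC50 was skipped when residual activity at 20 μM exceeded 40%.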

11β-HSD2 [1] = biological target: T1, 11β-HSD2 (Homo sapiens, UniProt P80365); assay: 11β-HSD2 activity in lysates of HEK-293 cells stably expressing human 11β-HSD2; format: biochemical; conditions: for inhibition at 20 µM: read-out: inhibition of 11β-HSD2 enzyme activity; for residual 11β-HSD2 activity: 20 μM test substance; for IC25 for 11β-HSD2: as determined in HEK-293 cell lysates
T1 sequence (P80365 1-405): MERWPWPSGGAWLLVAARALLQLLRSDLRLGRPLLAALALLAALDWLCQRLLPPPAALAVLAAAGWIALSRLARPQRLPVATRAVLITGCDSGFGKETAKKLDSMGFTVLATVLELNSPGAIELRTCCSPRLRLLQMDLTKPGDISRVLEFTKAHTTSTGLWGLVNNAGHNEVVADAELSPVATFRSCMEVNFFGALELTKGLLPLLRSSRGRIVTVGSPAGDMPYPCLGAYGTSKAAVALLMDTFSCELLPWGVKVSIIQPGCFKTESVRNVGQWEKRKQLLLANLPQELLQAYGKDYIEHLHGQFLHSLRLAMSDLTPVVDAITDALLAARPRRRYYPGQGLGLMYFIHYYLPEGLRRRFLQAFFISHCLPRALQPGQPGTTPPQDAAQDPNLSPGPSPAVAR
Procedure, shortened: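 Reactions were stopped with excess unlabeled cortisone/cortisol, giving about 20–25% conversion. Products were separated by TLC (chloroform:methanol 9:1) and counted by scintillation. Activity was normalized to vehicle; mean ± SD, ≥3 independent experiments.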

11β-HSD2 [2] = conditions: cited from earlier work
11β-HSD1 = conditions: cited from earlier work
[3] = predominately to albumin; cited from earlier work
human 17β-HSD1 = biological target: T2, human 17β-HSD1 (Homo sapiens, UniProt P14061); assay: 17β-HSD1 activity in lysates of transiently transfected HEK-293 cells; format: biochemical; conditions: HEK-293 lysates, 200 nM estrone; data not shown
T2 sequence (P14061 1-328): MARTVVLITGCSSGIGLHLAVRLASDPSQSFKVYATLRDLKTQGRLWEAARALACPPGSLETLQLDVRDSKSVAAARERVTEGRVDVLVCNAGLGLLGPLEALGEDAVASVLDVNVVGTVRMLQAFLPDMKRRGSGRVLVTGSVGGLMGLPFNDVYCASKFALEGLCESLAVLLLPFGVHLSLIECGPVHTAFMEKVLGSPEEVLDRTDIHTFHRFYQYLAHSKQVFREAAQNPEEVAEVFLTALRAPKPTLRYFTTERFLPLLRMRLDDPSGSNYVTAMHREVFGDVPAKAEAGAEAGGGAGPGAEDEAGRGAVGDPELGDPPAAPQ
Procedure, shortened: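 Lysates of HEK-293 cells transiently expressing human 17β-HSD1 were incubated for 10 min at 37°C with 200 nM estrone (containing 50 nCi [2,4,6,7-3H]-estrone), 500 μM NADPH and test compound or DMSO vehicle. Steroids were separated by TLC, and substrate conversion was measured by scintillation counting. Activity was normalized to the vehicle control. Data are mean ± SD from at least three independent experiments.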

11β-HSD2 [4] = biological target: T1, 11β-HSD2; assay: 11β-HSD2 activity in intact SW-620 cells; format: cell-based
Procedure, shortened: (§1)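 Cells were grown in DMEM with 10% FBS (SW-620 passages 11–15, MCF-7 passages 19–27) and seeded at 100 000 (SW-620) or 50 000 (MCF-7) per well. After 24 h, medium was replaced by steroid- and serum-free DMEM with vehicle or inhibitor plus radiolabeled cortisol (10 nCi; 50 nM final). Incubation was at 37°C for 4 h (SW-620) or 5 h (MCF-7). Conversion was read by TLC and scintillation counting.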

human 17β-HSD2 = biological target: T3, human 17β-HSD2 (Homo sapiens, UniProt P37059); assay: 17β-HSD2 activity in lysates of transiently transfected HEK-293 cells; format: biochemical; conditions: HEK-293 lysates, 200 nM estradiol; data not shown
T3 sequence (P37059 1-387): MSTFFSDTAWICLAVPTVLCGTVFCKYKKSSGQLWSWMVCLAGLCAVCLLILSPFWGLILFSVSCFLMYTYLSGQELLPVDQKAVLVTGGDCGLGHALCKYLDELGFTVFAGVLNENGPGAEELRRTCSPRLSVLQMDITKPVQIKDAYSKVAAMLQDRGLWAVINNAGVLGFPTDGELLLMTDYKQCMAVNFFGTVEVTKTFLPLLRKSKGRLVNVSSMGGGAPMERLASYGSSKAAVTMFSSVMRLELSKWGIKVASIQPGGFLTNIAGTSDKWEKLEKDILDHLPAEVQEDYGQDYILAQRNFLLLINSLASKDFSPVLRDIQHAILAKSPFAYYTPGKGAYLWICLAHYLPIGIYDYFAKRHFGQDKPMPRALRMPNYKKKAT
Procedure, shortened: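 Lysates of HEK-293 cells transiently expressing human 17β-HSD2 were incubated for 10 min at 37°C with 200 nM estradiol (containing 50 nCi [2,4,6,7-3H]-estradiol), 500 μM NAD+ and test compound or DMSO vehicle. Steroids were separated by TLC, with conversion quantified by scintillation counting. Results were normalized to the vehicle control. Data are mean ± SD from at least three independent experiments.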

11β-HSD2 [5] = biological target: T1, 11β-HSD2; assay: 11β-HSD2 activity in intact MCF-7 cells; format: cell-based
Procedure, shortened: as §1

11β-HSD2 [6] = biological target: T1, 11β-HSD2; format: biochemical; conditions: preincubation 0, 5, 20 min at 4°C or 10 min followed by dilution
Procedure, shortened: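 Lysates of HEK-293 cells expressing human 11β-HSD2 were preincubated with test compound for 0, 5 or 20 min at 4°C before activity measurement. Alternatively, lysates were preincubated 10 min with compound, then diluted 1:2 or 1:4 before measuring 11β-HSD2 activity (radiolabeled cortisol, NAD+, TLC/scintillation). Data were normalized to DMSO control; mean ± SD, ≥3 independent experiments.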

[7] = cited from earlier work
[8] = first trimester exposure, 229 women, 50-800 mg daily, prospective cohort; cited from earlier work

Sequence of human 11β-HSD1 (P28845 whole entry): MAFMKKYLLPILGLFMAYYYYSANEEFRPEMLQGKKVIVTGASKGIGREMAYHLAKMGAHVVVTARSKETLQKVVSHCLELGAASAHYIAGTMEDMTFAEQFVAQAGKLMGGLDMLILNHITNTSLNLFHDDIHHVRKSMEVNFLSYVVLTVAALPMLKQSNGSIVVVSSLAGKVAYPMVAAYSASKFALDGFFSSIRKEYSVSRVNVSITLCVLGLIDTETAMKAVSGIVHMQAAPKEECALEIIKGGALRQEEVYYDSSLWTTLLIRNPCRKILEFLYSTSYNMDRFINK

Structure (SMILES): CCCSc1ccc2nc(NC(=O)OC)[nH]c2c1 [Albendazole]
activity against 11β-HSD1 (in words) (human 11β-HSD1): inactive | activity against 11β-HSD2 (in words) (11β-HSD2 [1]; HEK-293 lysates, recombinant human enzyme): inactive

Structure (SMILES): CC(=O)N1CCN(c2ccc(OCC3COC(Cn4ccnc4)(c4ccc(Cl)cc4Cl)O3)cc2)CC1 (centres unmarked) [Ketoconazole]
inhibitory effect toward 11β-HSD2 (in words) (11β-HSD2 [2]): weak inhibitory effects | inhibitory effect toward 11β-HSD1 (in words) (11β-HSD1): weak inhibitory effects

Structure (SMILES): CC(O)C(C)n1ncn(-c2ccc(N3CCN(c4ccc(OCC5COC(Cn6cncn6)(c6ccc(Cl)cc6Cl)O5)cc4)CC3)cc2)c1=O (centres unmarked) [OHI, hydroxyitraconazole]
plasma protein binding [3]: 99.6% | inhibition of 17β-HSD1 activity (human 17β-HSD1): None of the compounds inhibited 17β-HSD1 or 17β-HSD2 activity | IC50 (11β-HSD2 [4]): 0.82 ± 0.18 µM | inhibition of 17β-HSD2 activity (human 17β-HSD2): None of the compounds inhibited 17β-HSD1 or 17β-HSD2 activity | IC50 (11β-HSD2 [1]): 0.223 ± 0.031 µM | inhibition of human 11β-HSD2 (in words) (11β-HSD2 [1]; 5 μM, HEK-293 lysates, 200 nM cortisol): complete inhibition | IC50 (11β-HSD2 [5]): 0.68 ± 0.2 µM | irreversible 11β-HSD2 inhibition (11β-HSD2 [6]): excluded

Structure (SMILES): CCN(CC)Cc1cc(Nc2ccnc3cc(Cl)ccc23)ccc1O [amodiaquine]
inhibition at 20 µM (human 11β-HSD1): < 40% | inhibition at 20 µM (11β-HSD2 [1]): < 40%

Structure (SMILES): Clc1ccc(CCC(Cn2ccnc2)Sc2c(Cl)cccc2Cl)cc1 (centres unmarked) [butoconazole]
inhibition at 20 µM (human 11β-HSD1): ≥ 50% | residual 11β-HSD2 activity (11β-HSD2 [1]; HEK-293 lysates): 44%

Structure (SMILES): CCN(CC)CCCC(C)Nc1ccnc2cc(Cl)ccc12 (centres unmarked) [chloroquine]
inhibition at 20 µM (human 11β-HSD1): < 40% | inhibition at 20 µM (11β-HSD2 [1]): < 40%

Structure (SMILES): CCC[C@@H]1C[C@@H](C(=O)N[C@@H]([C@H]2O[C@H](SC)[C@H](O)[C@@H](O)[C@H]2O)[C@H](C)Cl)N(C)C1 [clindamycin]
inhibition at 20 µM (human 11β-HSD1): < 40% | inhibition at 20 µM (11β-HSD2 [1]): < 40%

Structure (SMILES): Cc1onc(-c2ccccc2Cl)c1C(=O)N[C@@H]1C(=O)N2[C@@H]1SC(C)(C)[C@@H]2C(=O)O [cloxacillin]
inhibition at 20 µM (human 11β-HSD1): < 40% | inhibition at 20 µM (11β-HSD2 [1]): < 40%

Structure (SMILES): Cc1onc(-c2c(F)cccc2Cl)c1C(=O)N[C@@H]1C(=O)N2[C@@H]1SC(C)(C)[C@@H]2C(=O)O [flucloxacillin]
inhibition at 20 µM (human 11β-HSD1): < 40% | inhibition at 20 µM (11β-HSD2 [1]): < 40%

Structure (SMILES): CC(=O)O[C@H]1C[C@@]2(C)[C@@H](C[C@@H](O)[C@H]3[C@@]4(C)CC[C@@H](O)[C@@H](C)[C@@H]4CC[C@@]32C)/C1=C(\CCC=C(C)C)C(=O)O [fusidic acid]
inhibition at 20 µM (human 11β-HSD1): < 40% | inhibition at 20 µM (11β-HSD2 [1]): < 40%

Structure (SMILES): CC(C)(C)C(=O)C(Oc1ccc(Cl)cc1)n1cncn1 (centres unmarked) [triadimefon]
IC50 (11β-HSD1; read-out: IC50 as competitive inhibitor of 11β-HSD1): 15 µM | Km (11β-HSD1; read-out: Km as substrate of 11β-HSD1): 3.5 µM

Further lines, with some results ahead:

activity against 11β-HSD1 (in words) (human 11β-HSD1): inactivity towards 11β-HSD1 | IC50 (11β-HSD2 [4]): 1.07 ± 0.29 µM | IC50 (11β-HSD2 [1]): 0.139 ± 0.014 µM | IC25 for 11β-HSD2 (11β-HSD2 [1]): 0.078 µM | IC50 (11β-HSD2 [5]): 1.19 ± 0.24 µM | irreversible 11β-HSD2 inhibition (11β-HSD2 [6]): excluded
Structure (SMILES): CCC(C)n1ncn(-c2ccc(N3CCN(c4ccc(OCC5COC(Cn6cncn6)(c6ccc(Cl)cc6Cl)O5)cc4)CC3)cc2)c1=O (centres unmarked) [itraconazole]
concentration in fat tissue relative to plasma ([7]; fat tissue): approximately 17 fold | duration of treatment needed to reach plasma steady-state levels ([7]; human plasma): 15 days | concentration in lung, liver, muscle and kidney relative to plasma ([7]; lung, liver, muscle and kidney): 2-3 fold | inhibition of 17β-HSD1 activity (human 17β-HSD1): None of the compounds inhibited 17β-HSD1 or 17β-HSD2 activity | rate of malformations compared to the control [8]: no difference | inhibition of 17β-HSD2 activity (human 17β-HSD2): None of the compounds inhibited 17β-HSD1 or 17β-HSD2 activity

inhibition at 20 µM (human 11β-HSD1): < 40% | inhibition at 20 µM (11β-HSD2 [1]): < 40%
Structure (SMILES): CCC[C@@H]1C[C@@H](C(=O)N[C@@H]([C@H]2O[C@H](SC)[C@H](O)[C@@H](O)[C@H]2O)[C@@H](C)O)N(C)C1 [lincomycin]

inhibition at 20 µM (human 11β-HSD1): < 40% | inhibition at 20 µM (11β-HSD2 [1]): < 40%
Structure (SMILES): CCOc1ccc2ccccc2c1C(=O)N[C@@H]1C(=O)N2[C@@H]1SC(C)(C)[C@@H]2C(=O)O [nafcillin]

inhibition at 20 µM (human 11β-HSD1): < 40% | inhibition at 20 µM (11β-HSD2 [1]): < 40%
Structure (SMILES): N=C(N)c1ccc(OCCCCCOc2ccc(C(=N)N)cc2)cc1 [pentamidine]

activity against 11β-HSD1 (in words) (human 11β-HSD1): inactivity towards 11β-HSD1 | residual 11β-HSD2 activity (11β-HSD2 [4]; SW-620 cells, 5 μM): approximately 60% | IC50 (11β-HSD2 [1]): 0.46 ± 0.098 µM | IC25 for 11β-HSD2 (11β-HSD2 [1]): 0.237 µM | residual 11β-HSD2 activity (11β-HSD2 [5]; MCF-7 cells, 5 μM): ~40% | irreversible 11β-HSD2 inhibition (11β-HSD2 [6]): excluded
Structure (SMILES): CC[C@@H]([C@H](C)O)n1ncn(-c2ccc(N3CCN(c4ccc(OC[C@@H]5CO[C@@](Cn6cncn6)(c6ccc(F)cc6F)C5)cc4)CC3)cc2)c1=O [posaconazole]
plasma protein binding [3]: ≥ 98% | concentration in pulmonary alveolar cells compared with plasma ([7]; pulmonary alveolar cells): 31-42 fold | inhibition of 17β-HSD1 activity (human 17β-HSD1): None of the compounds inhibited 17β-HSD1 or 17β-HSD2 activity | inhibition of 17β-HSD2 activity (human 17β-HSD2): None of the compounds inhibited 17β-HSD1 or 17β-HSD2 activity

inhibition at 20 µM (human 11β-HSD1): < 40% | inhibition at 20 µM (11β-HSD2 [1]): < 40%
Structure (SMILES): CCCN(CCC)S(=O)(=O)c1ccc(C(=O)O)cc1 [probenecid]

inhibition at 20 µM (human 11β-HSD1): ≥ 50% | residual 11β-HSD2 activity (11β-HSD2 [1]; HEK-293 lysates): 61%
Structure (SMILES): Clc1ccc(C(Cn2ccnc2)OCc2csc3c(Cl)cccc23)c(Cl)c1 (centres unmarked) [sertaconazole]

inhibition at 20 µM (human 11β-HSD1): ≥ 50% | residual 11β-HSD2 activity (11β-HSD2 [1]; HEK-293 lysates): 50%
Structure (SMILES): Clc1ccc(C(Cn2ccnc2)OCc2ccsc2Cl)c(Cl)c1 (centres unmarked) [tioconazole]
